Data reported in ChEMBL document CHEMBL1275462 (Antimicrob Agents Chemother, 2008).
≈ marks a conversion by molar mass, not a printed value. Calls of active or inactive are those of the source. The calls are words filed in the database; no cut-off is given here.

Tests used:
[1] = tested on: Staphylococcus aureus; experiment: Antimicrobial activity against methicillin-resistant Staphylococcus aureus E2125 assessed as concentration required for minimum inhibition of BRP-resistant subpopulation growth by Etest; type: functional
Method in brief: (§1)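 Etest (manufacturer's method) and population analysis: overnight cultures serially diluted and plated on TSA with increasing oxacillin or BPR, CFU counted after 48 h at 37°C. Colonies from subpopulations growing at high oxacillin or BPR were picked, restreaked on antibiotic-free TSA for three passages, then retested by population analysis.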

[2] = tested on: Staphylococcus aureus; experiment: Antimicrobial activity against methicillin-resistant Staphylococcus aureus USA300 assessed as concentration required for minimum inhibition of BRP-resistant subpopulation growth; type: functional; method in brief: as §1
[3] = biological target: T1, MecA (Staphylococcus aureus, UniProt Q7DHH4); experiment: Inhibition of methicillin-resistant Staphylococcus aureus COL PBP2a by competitive assay; set-up: species or system Staphylococcus aureus subsp. aureus COL
T1 sequence (Q7DHH4 whole entry): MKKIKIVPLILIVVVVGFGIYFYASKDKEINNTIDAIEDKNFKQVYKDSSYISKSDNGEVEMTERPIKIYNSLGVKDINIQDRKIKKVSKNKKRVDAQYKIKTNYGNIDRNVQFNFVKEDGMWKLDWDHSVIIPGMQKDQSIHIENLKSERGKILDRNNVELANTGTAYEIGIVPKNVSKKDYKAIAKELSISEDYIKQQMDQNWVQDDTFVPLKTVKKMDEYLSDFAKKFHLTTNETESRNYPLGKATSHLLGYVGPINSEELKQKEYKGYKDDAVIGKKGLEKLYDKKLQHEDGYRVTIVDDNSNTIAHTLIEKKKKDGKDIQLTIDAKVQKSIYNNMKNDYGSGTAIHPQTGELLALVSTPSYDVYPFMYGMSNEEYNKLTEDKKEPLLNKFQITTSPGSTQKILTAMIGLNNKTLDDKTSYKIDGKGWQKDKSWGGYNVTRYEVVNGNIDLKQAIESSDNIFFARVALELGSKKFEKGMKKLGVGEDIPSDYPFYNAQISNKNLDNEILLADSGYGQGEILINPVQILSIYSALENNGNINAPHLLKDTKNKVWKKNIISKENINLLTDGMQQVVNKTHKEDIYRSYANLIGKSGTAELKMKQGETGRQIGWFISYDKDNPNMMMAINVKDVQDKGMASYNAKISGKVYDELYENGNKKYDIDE
Method in brief: (§2)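 Purified soluble PBP 2A (mecA expressed in E. coli, 97% pure) at 0.8 µM, preincubated with drug 30 min at 30°C. Then 20 µM Bocillin FL added for 10 min at 37°C, quenched with SDS-PAGE buffer and boiled. Drug range 0.5–20 µM; for IC50, BPR 0.5–200 µM or oxacillin 5–6,000 µM. Curve fitting.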

[4] = tested on: Staphylococcus aureus; experiment: Antimicrobial activity against methicillin-resistant Staphylococcus aureus HAR24 by Etest; type: functional; method in brief: as §1
[5] = tested on: Staphylococcus aureus; experiment: Antimicrobial activity against methicillin-resistant Staphylococcus aureus E2125 assessed as concentration required for minimum inhibition of oxacillin-resistant subpopulation growth by Etest; type: functional; method in brief: as §1
[6] = tested on: Staphylococcus aureus; experiment: Antimicrobial activity against methicillin-resistant Staphylococcus aureus HU25 assessed as concentration required for minimum inhibition of BRP-resistant subpopulation growth; type: functional; method in brief: as §1
[7] = tested on: Staphylococcus aureus; experiment: Antimicrobial activity against methicillin-resistant Staphylococcus aureus HDE288 assessed as concentration required for minimum inhibition of BRP-resistant subpopulation growth by Etest; type: functional; method in brief: as §1
[8] = tested on: Staphylococcus aureus; experiment: Antimicrobial activity against methicillin-resistant Staphylococcus aureus BK2529 assessed as concentration required for minimum inhibition of BRP-resistant subpopulation growth by Etest; type: functional; method in brief: as §1
[9] = tested on: Staphylococcus aureus; experiment: Displacement of benzyl-[14C]penicillin from Staphylococcus aureus PBP2 RU130 mutant by in vitro competitive assay; conditions: COL
Method in brief: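 Membranes from PBP 2 insertional mutant RU130 (Tn551 in transpeptidase domain), late exponential phase, 150 µg protein, preincubated with increasing oxacillin or BPR 10 min at 30°C. Then labelled with 20 µg/ml benzyl[14C]penicillin 10 min at 37°C and stopped with excess unlabelled penicillin in SDS. SDS-PAGE with phosphor screen exposure for 2 weeks.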

[10] = tested on: Staphylococcus aureus; experiment: Antimicrobial activity against methicillin-resistant Staphylococcus aureus HAR24 assessed as concentration required for minimum inhibition of oxacillin-resistant subpopulation growth by Etest; type: functional; method in brief: as §1
[11] = tested on: Staphylococcus aureus; experiment: Antimicrobial activity against methicillin-resistant Staphylococcus aureus HPV107 assessed as concentration required for bacterial subpopulation growth; type: functional; method in brief: as §1
[12] = tested on: Staphylococcus aureus; experiment: Antimicrobial activity against methicillin-resistant Staphylococcus aureus HPV107 assessed as concentration required for minimum inhibition of BRP-resistant subpopulation growth by Etest; type: functional; method in brief: as §1
[13] = tested on: Staphylococcus aureus; experiment: Antimicrobial activity against methicillin-resistant Staphylococcus aureus USA300 assessed as concentration required for bacterial subpopulation growth; type: functional; method in brief: as §1
[14] = tested on: Staphylococcus aureus; experiment: Antimicrobial activity against methicillin-resistant Staphylococcus aureus HAR22 by Etest; type: functional; method in brief: as §1
[15] = tested on: Staphylococcus aureus; experiment: Antimicrobial activity against methicillin-resistant Staphylococcus aureus HAR22 assessed as concentration required for minimum inhibition of BRP-resistant subpopulation growth; type: functional; method in brief: as §1
[16] = tested on: Staphylococcus aureus; experiment: Antimicrobial activity against oxacillin-resistant Staphylococcus aureus COLVA harboring Tn1546 transposon by Etest; type: functional
Method in brief: (§3)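 Etest and population analysis: overnight cultures plated on TSA with increasing vancomycin, oxacillin or BPR, CFU counted after 48 h at 37°C. For VRSA strains, vancomycin plates also run with constant 1 µg/ml BPR. Vancomycin Etest read after overnight 37°C incubation on TSA with or without 1 µg/ml BPR.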

[17] = tested on: Staphylococcus aureus; experiment: Antimicrobial activity against methicillin-resistant Staphylococcus aureus COL assessed as concentration required for minimum inhibition of BRP-resistant subpopulation growth; type: functional; method in brief: as §1
[18] = tested on: Staphylococcus aureus; experiment: Antimicrobial activity against methicillin-resistant Staphylococcus aureus USA300 assessed as concentration required for minimum inhibition of oxacillin-resistant subpopulation growth by Etest; type: functional; method in brief: as §1
[19] = tested on: Staphylococcus aureus; experiment: Antimicrobial activity against methicillin-resistant Staphylococcus aureus BK2529 assessed as concentration required for bacterial subpopulation growth; type: functional; method in brief: as §1
[20] = tested on: Staphylococcus aureus; experiment: Antimicrobial activity against methicillin-resistant Staphylococcus aureus COL by Etest; type: functional; method in brief: as §1
[21] = tested on: Staphylococcus aureus; experiment: Effect on cell wall composition of Staphylococcus aureus COL at 0.4 ug/ml by HPLC method; type: functional, organism-based
Method in brief: (§4)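 Strain COL was grown in 1-liter cultures at 37°C to OD620 0.4, with or without drug at 0.4 µg/ml in the medium. Peptidoglycan was then purified and analysed by HPLC elution profile.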

[22] = biological target: T2, MecA (Staphylococcus aureus) (UniProt Q7DHH4); experiment: Inhibition of methicillin-resistant Staphylococcus aureus COL PBP2a at 10 uM by competitive assay; conditions: Staphylococcus aureus subsp. aureus COL; method in brief: as §2
T2 sequence (whole entry): T1 sequence (Q7DHH4 whole entry)

[23] = tested on: Staphylococcus aureus; experiment: Antimicrobial activity against methicillin-resistant Staphylococcus aureus E2125 by Etest; type: functional; method in brief: as §1
[24] = tested on: Staphylococcus aureus; experiment: Antimicrobial activity against vancomycin-intermediate Staphylococcus aureus JH9 obtained from bacteremic patient by Etest; type: functional; method in brief: as §3
[25] = tested on: Staphylococcus aureus; experiment: Antimicrobial activity against methicillin-resistant Staphylococcus aureus HDE288 assessed as concentration required for minimum inhibition of oxacillin-resistant subpopulation growth by Etest; type: functional; method in brief: as §1
[26] = tested on: Staphylococcus aureus; experiment: Antimicrobial activity against methicillin-resistant Staphylococcus aureus HPV107 by Etest; type: functional; method in brief: as §1
[27] = tested on: Staphylococcus aureus; experiment: Effect on cell wall composition of Staphylococcus aureus COL at 0.4 ug/ml after 100 mins by HPLC method; type: functional, organism-based; method in brief: as §4
[28] = tested on: Staphylococcus aureus; experiment: Antimicrobial activity against methicillin-resistant Staphylococcus aureus HAR22 assessed as concentration required for bacterial subpopulation growth; type: functional; method in brief: as §1
[29] = tested on: Staphylococcus aureus; experiment: Antimicrobial activity against methicillin-resistant Staphylococcus aureus BK2529 by Etest; type: functional; method in brief: as §1

`Nc1nc(/C(=N/O)C(=O)N[C@@H]2C(=O)N3C(C(=O)O)=C(/C=C4\CCN([C@@H]5CCNC5)C4=O)CS[C@H]23)ns1` [CEFTOBIPROLE] gave an Activity [1] of 1.5 µg/mL, an Activity [2] of 0.8 µg/mL and an IC50 [3] of 3.2 µM. The MIC [4] was 1.5 µg/mL (≈ 2.81 µM), the Activity [5] was 0.8 µg/mL and the Activity [6] was 3 µg/mL. For the same compound, the Activity [7] was 1.5 µg/mL, the Activity [8] was 1.5 µg/mL and the Activity [9] was “Active”. It also gave an Activity [10] of 1.5 µg/mL, an Activity [11] of 3 µg/mL and an Activity [12] of 0.8 µg/mL. The Activity [13] was 1.5 µg/mL, the MIC [14] was 0.8 µg/mL (≈ 1.5 µM) and the Activity [15] was 3 µg/mL. It also gave an MIC [16] of 1.5 µg/mL (≈ 2.81 µM), an Activity [17] of 3 µg/mL and an Activity [18] of 1.5 µg/mL. The Activity [19] was 3 µg/mL, the MIC [20] was 3 µg/mL (≈ 5.61 µM) and the Activity [21] was “Active”. The inhibition [22] was 66%, the MIC [23] was 0.8 µg/mL (≈ 1.5 µM) and the MIC [24] was 0.8 µg/mL (≈ 1.5 µM). The Activity [25] was 1.5 µg/mL, the MIC [26] was 0.8 µg/mL (≈ 1.5 µM) and the Activity [27] was “inactive”. The Activity [28] was 1.5 µg/mL and the MIC [29] was 1.5 µg/mL (≈ 2.81 µM).
